Compound activity as filed in PubChem BioAssay.
CYP2C9 act – CYP2C9 (human) activation | P11712 | recombinant CYP2C9, luciferin-H conversion, luminescence; stronger effect = higher value; factor 1 = untreated enzyme, 0 = blocked | activation factor at 5 µM | actives 1.4% (n = 96,000);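 active = activation factor of 2 or more for CYP2C9 at a 5 µM dose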;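 also: 0 = sulfaphenazole-blocked wells and 1 = vehicle-only wells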
tolC growth inh – blocks growth of E. coli BW25113 tolC mutant | OD615 | growth inhibition, % at 10 µM (by protocol) | actives 2.2% (n = 65,000) | AID 573;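 active = growth inhibition at or above a cutoff equal to the mean over every tested compound plus 3 SD, cut at about 60% in these data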;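 also: growth measured after 20 h incubation at 37 °C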
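Test system: tolC-deleted E. coli BW25113; medium: LB with kanamycin 50 µg/mL; compound: single-point testing at 10 µM; incubation: 20 h compound exposure of bacteria at 37 °C; signal: OD at 615 nm; evaluation: growth inhibition in percent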
CYP2C19 inh – blocks human cytochrome P450 2C19. P33261. CYP2C19 Supersomes, luciferin-H EGE luminescence, 30 min. inhibition, % at 5 µM. actives 21% (n = 96,000). AID 778;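 active = CYP2C19 inhibition above a set limit at 5 µM in the primary screen, cut at about 50% in these data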;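 also: plate controls were negative control wells for no effect and 2.5 mM tranylcypromine positive control for full effect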
Target sequence (P33261 whole entry, looked up): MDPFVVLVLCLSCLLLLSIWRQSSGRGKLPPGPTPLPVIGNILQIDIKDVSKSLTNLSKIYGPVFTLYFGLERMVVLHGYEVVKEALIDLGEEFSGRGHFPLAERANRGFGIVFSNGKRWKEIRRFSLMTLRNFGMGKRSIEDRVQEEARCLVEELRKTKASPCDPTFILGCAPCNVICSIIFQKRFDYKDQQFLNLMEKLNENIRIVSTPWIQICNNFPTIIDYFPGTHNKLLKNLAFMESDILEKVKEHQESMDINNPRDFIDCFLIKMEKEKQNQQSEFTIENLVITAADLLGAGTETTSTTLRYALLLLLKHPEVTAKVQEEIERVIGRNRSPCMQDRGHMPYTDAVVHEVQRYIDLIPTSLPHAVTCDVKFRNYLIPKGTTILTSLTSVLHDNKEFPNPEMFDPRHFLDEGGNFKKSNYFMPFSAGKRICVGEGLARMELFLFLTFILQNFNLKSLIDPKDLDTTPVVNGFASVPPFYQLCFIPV
CYP2C19 activ – cytochrome P450 2C19 (human) activation; activation factor at 5 µM; recombinant CYP2C19, luciferin-H EGE luminescence; stronger effect = higher value; 0 = fully inhibited enzyme, 1 = untreated enzyme; AID 1025; 96,000 tested, under 10 active; P33261;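 active = activation factor of at least 2 at 5 µM in the primary screen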;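 also: 0 = wells with 2.5 mM tranylcypromine and 1 = vehicle-only wells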
E coli WT exp – E. coli BW25113 growth inhibition, expanded screen; growth inhibition, % at 100 µM; actives 0.15% (n = 98,000); OD600 absorbance; AID 710;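 active = growth inhibition above about 50% at one test dose, limit read from the data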;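 also: growth measured after 20 h incubation at 37 °C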
CYP2C9 inhib – blocks human cytochrome P450 2C9; actives 20% (n = 96,000); inhibition, % at 5 µM; AID 777; CYP2C9 Supersomes, luciferin-H conversion, luminescence;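 active = blocking of liver enzyme CYP2C9 beyond about 50% at 5 µM, limit read from the data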
Active calls of the source: *; . = no result shown. Most compounds without a hit are left out; they make up all but 29% or so of the library.

SMILES	CYP2C9 act	tolC growth inh	CYP2C19 inh	CYP2C19 activ	E coli WT exp	CYP2C9 inhib
CCCCn1ccnc1C(=O)c1cccc(S(=O)(=O)N2CC(C)CC(C)C2)c1 (stereo not given)	0.1	.	79.1*	0.2	-9.0	90.2*
O=c1cc(O)c2c(=O)n(-c3ccccc3)c3ccccc3c2o1	0.9	43.4	38.3	0.6	0.0	8.5
O=S(=O)(NCCOC12CC3CC(CC(C3)C1)C2)c1cccc2nsnc12	1.3	39.4	96.9*	0	-2.0	-31.3
N#Cc1c(C(F)(F)F)cc(-c2ccccc2)nc1SCC(=O)Nc1sc2c(c1C#N)CCC2	0.3	.	22.1	0.8	-4.0	71.2*
CC(=O)c1c(C)[nH]c(C(=O)OC2CCCCC2=O)c1C (stereo not given)	0.8	-7.5	25.7	0.7	-1.0	18.5
O=C(c1n[nH]c(=O)c2ccccc12)N1CCN(C2c3ccccc3-c3ccccc32)CC1	0.4	21.1	67.8*	0.3	-6.0	63.7*
CC(=O)Nc1ccc(C(=O)OCC(=O)c2ccc(C)c([N+](=O)[O-])c2)cc1	0.5	.	30.5	0.7	-1.0	50.7*
CCCCCC(=O)N1CC2(CC)CN(C(=O)CCCCC)CC(CC)(C1)C2=O	.	2.1	.	.	.	.
O=C1CCC(C(=O)NC2(C(=O)NC3CCCCC3)CCCCC2)N1 (stereo not given)	1.1	-14.2	7.9	0.9	0.0	-12.8
O=c1cc(N2CCOCC2)[nH]c(=O)n1-c1ccc(Br)cc1	1	-5.1	-3.0	1	-3.0	-3.1
COC(=O)c1ccc(NC(=O)CSc2nnc(COc3ccc4c(c3)CCCC4)o2)cc1	1	5.5	-12.4	1.1	-6.0	3.3
CCOC(=O)C1=C(N)Oc2cc(C)[nH]c(=O)c2C1c1ccncc1 (stereo not given)	0.3	-9.8	74.6*	0.3	0.0	74.3*
O=C(COC(=O)Cc1ccc(S(=O)(=O)N2CCCCC2)s1)Nc1ccc2c(c1)OCO2	0	4.1	66.1*	0.3	0.0	97.9*
COCCN(CCOC)c1ncc(Cl)c(C(=O)c2c(C)cc3ccccn23)n1	1.6	35.0	90.4*	0.1	-11.0	-58.9
COc1ccc(CC(=O)Nc2nc3ccccc3s2)cc1S(=O)(=O)N1CCOCC1	0.4	8.8	76.3*	0.2	3.0	64.1*
CCOC(=O)C1CCN(C(=O)CNS(=O)(=O)c2cccs2)CC1	0.9	-13.3	30.9	0.7	-7.0	5.9
Cn1c(=O)c2c(nc(NCCO)n2CCc2ccccc2)n(C)c1=O	0.9	-14.6	24.7	0.8	.	9.3
O=C(COc1ccc(-c2ccccc2)cc1)N1CCN(S(=O)(=O)Cc2ccccc2)CC1	0.5	.	28.9	0.7	-7.0	53.3*
Cc1ccc(-c2csc3nnc(SCc4csc(C)n4)n23)cc1	0.1	1.2	75.3*	0.2	1.0	90.1*
COc1ccc(OC)c(NC(=O)c2cc(-c3ccc(C)cc3O)n[nH]2)c1	2.9*	-10.3	9.6	0.9	-1.0	-191.9
O=C1C(Nc2ccccc2)=C(N2CCCCC2)C(=O)c2ccccc21	0.5	.	67.8*	0.3	5.0	49.8
COc1ccc(C(CC(=O)c2ccc(O)cc2)S(=O)(=O)c2ccc(C)cc2)cc1 (stereo not given)	0.1	.	70.7*	0.3	16.0	87.8*
COc1cccc(C2/C(=C(\O)c3ccc4c(c3)OCCO4)C(=O)C(=O)N2CCCN(C)C)c1OC (stereo not given)	.	-2.7	.	.	.	.
CCC(c1nnnn1Cc1ccc2c(c1)OCO2)N1CCN(c2ccc(F)cc2)CC1 (stereo not given)	0.1	24.8	43.0	0.6	-4.0	87.1*
CN(CCOc1ccccc1)S(=O)(=O)c1ccc2oc3ccccc3c2c1	1.6	.	52.2*	0.5	-27.0	-62.2
SMILES	CYP2C9 act	tolC growth inh	CYP2C19 inh	CYP2C19 activ	E coli WT exp	CYP2C9 inhib
Cc1ccccc1N/C=C/C(=C(C#N)C#N)N(C)C	0.7	.	42.3	0.6	3.0	34.1
N#C/C(=N\Nc1ccccc1Cl)C(=O)c1ccccc1	0.8	.	29.5	0.7	-3.0	22.4
Cc1nnc(SCC(=O)N2CC(=O)Nc3ccccc32)n1-c1ccccc1	1.1	-12.5	1.4	1	-4.0	-5.7
COc1ccc(OC)c(C(=O)COC(=O)c2cc(C)oc2C)c1	.	61.0*	.	.	-4.0	.
CN(Cc1ccccc1)S(=O)(=O)c1ccc(NS(C)(=O)=O)cc1	0.6	29.5	15.6	0.8	1.0	40.7
COc1ccc(C(=O)c2cn[nH]c2-c2cc(Cl)ccc2O)cc1	0.1	23.5	98.5*	0	-3.0	92.4*
O=C(CCCn1c(=S)[nH]c2ccccc2c1=O)N1CCOCC1	1.2	3.4	-8.3	1.1	-3.0	-15.7
O=C1N2CCCc3cccc(c32)C12Nc1ccccc1S2 (stereo not given)	1	29.1	23.4	0.8	2.0	0.5
CCOC(=O)N1CCN(C(=O)c2cc(C)no2)CC1	1.1	-7.8	71.2*	0.3	9.0	-6.0
CCc1ccc(NC(=O)CCn2c(=O)oc3ccccc32)cc1	0.4	-9.9	23.5	0.8	-5.0	57.6*
CCCC(=O)Nc1nc(C)c(-c2csc(Nc3ccc(Cl)cc3)n2)s1	0.7	.	53.5*	0.5	-9.0	31.0
CC(C)(C)NC(=O)CSc1nccn1Cc1ccccc1	0.9	-0.6	44.4	0.6	-1.0	12.5
CC(C)NC(=O)CCS(=O)(=O)c1cccc2nonc12	1.4	.	15.3	0.8	2.0	-39.4
CCC12CN(S(=O)(=O)c3ccc(C)cc3)CC(CC)(CN(S(=O)(=O)c3ccc(C)cc3)C1)C2=O	0.6	.	42.7	0.6	-17.0	38.2
CC(C)OC(=O)c1ccc(NC(=O)c2ccco2)cc1	0.5	.	56.8*	0.4	5.0	45.3
O=C(O)C(CCCCN1C(=O)C2C3C=CC(C3)C2C1=O)N1C(=O)C2C3C=CC(C3)C2C1=O (stereo not given)	1	-15.1	-12.4	1.1	0.0	4.0
COc1ccc2nc(NC(=O)C3CCCN(S(=O)(=O)c4cccs4)C3)sc2c1 (stereo not given)	0.5	67.7*	19.6	0.8	-6.0	47.1
COc1cc(C(=O)N2CCC(NC(=O)C(Cc3ccc(C(C)C)cc3)NC(C)=O)CC2)cc(OC)c1OC (stereo not given)	1	.	13.1	0.9	3.0	3.0
CCc1ccc(NC(=O)N(Cc2ccco2)C(C)c2cccs2)cc1 (stereo not given)	0.6	.	23.7	0.8	-11.0	42.2
COc1ccc(Br)cc1/C=N/NC(=O)CNC(=O)/C=C/c1ccccc1	0.7	.	22.5	0.8	5.0	28.0
Cc1cccc(CC2CC(=O)N(c3ncccn3)C2=O)c1 (stereo not given)	1	-16.8	7.0	0.9	-1.0	-0.1
N#Cc1nc(COc2ccc(F)cc2)oc1NCCCn1ccnc1	0.1	-1.7	96.5*	0	5.0	87.5*
CCOC(=O)c1c(NC(=O)c2cccnc2)sc(C)c1C	0.8	.	12.1	0.9	10.0	20.0
CCc1cccc(CC)c1NC(=O)c1cccc(NC(=O)c2ccccc2)c1	0.3	.	10.0	0.9	-14.0	73.9*
O=C(Nc1cc(S(=O)(=O)N2CCOCC2)ccc1Cl)C(=O)c1c(-c2ccccc2)cc2ccccn12	0.3	.	45.2	0.5	-10.0	69.8*
